{"source": "paper PMC4031611", "about": "(Nature chemistry, 2014)", "key": {"[1]": {"test_system": "lysate of apoptotic HeLa cells", "experiment": "HPLC analysis of C-SNAF reaction in apoptotic cell lysate", "assay_type": "cell-based, human", "details": "C-SNAF 5 μM, overnight, 37 °C"}, "[2]": {"molecular_target": "T1, recombinant human caspase-3 (Homo sapiens, UniProt P42574)", "T1 sequence (P42574 29-175 limits assumed)": "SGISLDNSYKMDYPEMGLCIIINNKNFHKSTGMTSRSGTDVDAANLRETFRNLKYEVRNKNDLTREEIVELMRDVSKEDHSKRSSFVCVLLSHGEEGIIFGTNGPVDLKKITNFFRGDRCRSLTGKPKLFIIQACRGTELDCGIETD", "T1 sequence (P42574 176-277 limits assumed)": "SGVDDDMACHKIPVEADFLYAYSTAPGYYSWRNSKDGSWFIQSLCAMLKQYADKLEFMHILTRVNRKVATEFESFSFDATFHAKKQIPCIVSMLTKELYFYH", "experiment": "Caspase-3-mediated macrocyclization in vitro, HPLC assay", "assay_type": "biochemical", "details": "probe 25 μM, caspase-3 4.9 × 10^−3 U/ml, 37 °C"}, "DOX-treated HeLa cells": {"test_system": "DOX-treated HeLa cells", "experiment": "Epifluorescence microscopy of DOX-treated HeLa cells", "assay_type": "cell-based, human", "details": "for cell labeling efficiency: 24 h, HeLa"}, "[3]": {"experiment": "Blood circulation and biodistribution in healthy nude mice", "assay_type": "in vivo, mouse", "details": "5 nmol i.v."}, "[4]": {"test_system": "STS-induced apoptotic HeLa cells", "experiment": "Epifluorescence microscopy of STS-treated HeLa cells", "assay_type": "cell-based, human", "details": "for cell labeling efficiency: then C-SNAF 2 µM 24 h, HeLa"}, "[5]": {"test_system": "STS-induced apoptotic HeLa cells", "experiment": "Flow cytometry of STS-induced apoptotic HeLa cells labelled with probe", "assay_type": "cell-based, human", "summary_of_the_method": "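HeLa cells made apoptotic with staurosporine, or left viable, then incubated with probe (2 μM), with or without Z-VAD-fmk pretreatment (50 μM). Co-stained with a fluorescent caspase inhibitor (FLICA) as the apoptosis marker. Flow cytometry gated into four quadrants by FLICA and Cy5.5 positivity; Cy5.5 fluorescence compared between apoptotic and viable cells.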"}, "HeLa tumor lysates": {"test_system": "HeLa tumor lysates", "experiment": "HPLC analysis of C-SNAF reaction in tumor lysates", "assay_type": "in vivo, mouse", "details": "C-SNAF 5 μM, 24 h incubation with tumor lysate, 675 nm"}, "[6]": {"experiment": "Stability in mouse serum by HPLC", "assay_type": "in vitro ADME"}, "[7]": {"test_system": "subcutaneous HeLa tumors in female nude mice", "experiment": "In vivo fluorescence imaging of DOX-induced tumor apoptosis", "parameters": "species or system mouse", "summary_of_the_method": "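HeLa s.c. xenografts in female nu/nu mice given DOX 8 mg/kg or saline i.v. every 4 days, three times. Two days after the last dose, probe (5 nmol in saline) given i.v. and imaging started immediately: hyperspectral imager, 635±25 nm excitation, 675 nm long-pass emission, 670–900 nm collected. Cy5.5 unmixed from autofluorescence; tumor ROI intensity expressed as percent difference from saline group. Same animals also imaged after a single DOX dose.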"}, "[8]": {"test_system": "lysate of apoptotic MDA-MB-231 cells", "experiment": "HPLC analysis of C-SNAF reaction in apoptotic cell lysate", "assay_type": "cell-based, human", "details": "C-SNAF 5 μM, overnight, 37 °C"}, "HeLa tumor xenograft": {"test_system": "HeLa tumor xenograft", "experiment": "Chemotherapy mouse model, tumor size", "assay_type": "in vivo", "summary_of_the_method": "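Female nu/nu mice, 6 weeks old, given 2 million HeLa cells s.c. in the shoulders in 50% Matrigel/supplemented DMEM. Tumors grown to 0.7–0.9 cm on one aspect (about 10–15 days), then given DOX 8 mg/kg or saline i.v. every 4 days, three times. Body weight and caliper width/length recorded every other day; volume = (length × width²)/2.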"}, "[9]": {"test_system": "caspase-3/7 activity in HeLa tumor lysates", "experiment": "Caspase-Glo 3/7 assay in tumor lysates", "assay_type": "in vivo, mouse", "details": "3X DOX 8 mg/kg i.v., Caspase-Glo 3/7, n = 4"}}, "note": "Peptide text beside a SMILES is read from it. * marks the point of attachment. Cbz = O=C(OCc1ccccc1)*; CH2F = FC*", "data": [{"molecule": "CCSSC[C@@H](NC(=O)[C@H](CC(=O)O)NC(=O)[C@@H](NC(=O)[C@H](CCC(=O)O)NC(=O)[C@H](CC(=O)O)NC(C)=O)C(C)C)C(=O)N[C@@H](CCCCNC(=O)CCCCCN1C(=CC=CC=CC2=[N+](CC)c3ccc4c(S(=O)(=O)[O-])cc(S(=O)(=O)O)cc4c3C2(C)C)C(C)(C)c2c1ccc1c(S(=O)(=O)O)cc(S(=O)(=O)O)cc21)C(=O)Nc1ccc2nc(C3=N[C@@H](C(=O)NCCCOc4ccc5nc(C#N)ccc5c4)CS3)sc2c1", "note": "[C-SNAF]", "values": [{"measurement": "conversion of C-SNAF to C-SNAF-cycl", "setting": "[1]", "result": "more than 90%"}, {"measurement": "conversion to C-SNAF-cycl after 6 h", "setting": "[2]", "result": "nearly completely converted to C-SNAF-cycl"}, {"measurement": "cell labeling efficiency", "setting": "DOX-treated HeLa cells; DOX 1 μM co-incubated with C-SNAF 2 µM", "result": 9, "unit": "%"}, {"measurement": "cell labeling efficiency", "setting": "DOX-treated HeLa cells; DOX 5 μM co-incubated with C-SNAF 2 µM", "result": 92, "unit": "%"}, {"measurement": "enhancement in cell labeling efficiency", "setting": "DOX-treated HeLa cells; DOX 1 to 5 μM", "result": "approximately 10 fold"}, {"measurement": "time of nearly complete elimination from the body", "setting": "[3]", "result": "≤ 12", "unit": "h"}, {"measurement": "blood half-life", "setting": "[3]; Cy5.5 fluorescence of blood, n = 5", "result": "1.0 ± 0.45", "unit": "h"}, {"measurement": "cell labeling efficiency", "setting": "[4]; STS 0.5 μM 4 h", "result": 23, "unit": "%"}, {"measurement": "cell labeling efficiency", "setting": "[4]; STS 2 μM 4 h", "result": 90, "unit": "%"}, {"measurement": "enhancement in cell labeling efficiency", "setting": "[4]; STS 0.5 to 2 μM", "result": "approximately 4 fold"}, {"measurement": "labeling of apoptotic cells (fluorescence microscopy, words)", "setting": "[4]; probe 2 µM, 24 h, STS-treated HeLa cells", "result": "Efficient labeling"}, {"measurement": "uptake in untreated viable HeLa cells", "setting": "[5]; probe 2 μM, 24 h, Cy5.5 fluorescence", "result": "low uptake"}, {"measurement": "increase in Cy5.5 fluorescence of FLICA-positive apoptotic cells relative to viable cells", "setting": "[5]; probe 2 μM, 24 h, STS 2 μM 4 h, HeLa", "result": "~13", "unit": "fold"}, {"measurement": "amount of C-SNAF-cycl in DOX-treated relative to saline-treated tumor lysates (HPLC)", "setting": "HeLa tumor lysates", "result": "significantly greater amount of C-SNAF-cycl"}, {"measurement": "half-life", "setting": "[6]", "result": "> 6", "unit": "h"}, {"measurement": "increase in tumor fluorescence signal, DOX-treated compared to saline-treated mice", "setting": "[7]; 5 nmol i.v., 3X DOX 8 mg/kg, by 4 h, n = 5", "result": 1.6, "unit": "fold"}, {"measurement": "time of maximum tumor fluorescence after administration", "setting": "[7]; 5 nmol i.v., n = 5", "result": 1, "unit": "h"}, {"measurement": "tumor fluorescence relative to saline-treated mice", "setting": "[7]; after single dose of DOX (1X DOX), 2 h after C-SNAF, n = 4", "result": "moderate increase in tumor fluorescence"}, {"measurement": "tumor fluorescence relative to saline and 1X DOX", "setting": "[7]; after third round of DOX, same animals, n = 4", "result": "significant fluorescence enhancement"}, {"measurement": "conversion of C-SNAF to C-SNAF-cycl", "setting": "[8]", "result": "more than 90%"}]}, {"molecule": "COc1cccc2c1C(=O)c1c(O)c3c(c(O)c1C2=O)C[C@@](O)(C(=O)CO)C[C@@H]3O[C@H]1C[C@H](N)[C@H](O)[C@H](C)O1", "note": "[DOX, doxorubicin]", "values": [{"measurement": "tumor size change", "setting": "HeLa tumor xenograft; following 1X DOX 8 mg/kg i.v.", "result": "no significant size difference"}, {"measurement": "tumor size change", "setting": "HeLa tumor xenograft; following the third round of DOX 8 mg/kg i.v.", "result": "significant size reduction"}, {"measurement": "increase in caspase-3/7 activity, DOX-treated relative to saline-treated tumors", "setting": "[9]", "result": 1.9, "unit": "fold"}]}, {"molecule": "COC(=O)C[C@H](NC(=O)[C@H](C)NC(=O)[C@@H](NC(=O)OCc1ccccc1)C(C)C)C(=O)CF", "note": "[Z-VAD-fmk, reference compound] (Cbz-Val-Ala-Asp(OMe)-CH2F)", "values": [{"measurement": "effect of caspase inhibitor on labeling by C-SNAF", "setting": "[5]; Z-VAD-fmk 50 μM, 30 min before C-SNAF 2 μM, STS-treated HeLa", "result": "abrogated"}]}]}
